Measurements: ChEMBL document CHEMBL1914320, “C4-alkylthiols with activity against Moraxella catarrhalis and Mycobacterium tuberculosis” (Bioorg Med Chem, 2011)
Values after ≈ are worked out from the molar mass of the structure shown. Active and inactive are the calls of the source. The calls are words filed in the database; no cut-off is given here.

How the values were obtained:
[1] = tested on: Moraxella catarrhalis; test: Antibacterial activity against beta-lactamase producing Moraxella catarrhalis isolate 1 at 10 ug/disc after overnight incubation by disc diffusion assay; assay type: functional
Summary of the method: (§1)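 Isolates were held at −80 °C. Five colonies were suspended in Mueller-Hinton broth to a 0.5 McFarland density and swabbed onto MH agar. Discs carried 10 μg compound, applied in methanol and dried at room temperature. Plates were incubated overnight at 37 °C, and the zone of inhibition was measured in mm from the disc edge. Controls were methanol-only and penicillin discs. Run blinded, in triplicate.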

[2] = tested on: Moraxella catarrhalis; test: Antibacterial activity against beta-lactamase producing Moraxella catarrhalis isolate 2 at 10 ug/disc after overnight incubation by disc diffusion assay; assay type: functional; settings: for zone of inhibition at 10 µg/disc: read-out: IZ; summary of the method: as §1
[3] = tested on: Moraxella catarrhalis; test: Antibacterial activity against beta-lactamase producing Moraxella catarrhalis isolate 3 at 10 ug/disc after overnight incubation by disc diffusion assay; assay type: functional; summary of the method: as §1
[4] = tested on: Moraxella catarrhalis; test: Antibacterial activity against beta-lactamase producing Moraxella catarrhalis isolate 4 at 10 ug/disc after overnight incubation by disc diffusion assay; assay type: functional; summary of the method: as §1
[5] = tested on: Moraxella catarrhalis; test: Antibacterial activity against beta-lactamase producing Moraxella catarrhalis isolate 5 at 10 ug/disc after overnight incubation by disc diffusion assay; assay type: functional; settings: for zone of inhibition at 10 µg/disc: read-out: IZ; summary of the method: as §1
[6] = tested on: Moraxella catarrhalis; test: Antibacterial activity against beta-lactamase producing Moraxella catarrhalis isolate 1 at 10 ug/disc after overnight incubation by disc diffusion assay in presence of 1 mol equiv of glutathione; assay type: functional
[7] = tested on: Moraxella catarrhalis; test: Antibacterial activity against beta-lactamase producing Moraxella catarrhalis isolate 2 at 10 ug/disc after overnight incubation by disc diffusion assay in presence of 1 mol equiv of glutathione; assay type: functional; settings: read-out: IZ
[8] = tested on: Moraxella catarrhalis; test: Antibacterial activity against beta-lactamase producing Moraxella catarrhalis isolate 3 at 10 ug/disc after overnight incubation by disc diffusion assay in presence of 1 mol equiv of glutathione; assay type: functional
[9] = tested on: Moraxella catarrhalis; test: Antibacterial activity against beta-lactamase producing Moraxella catarrhalis isolate 4 at 10 ug/disc after overnight incubation by disc diffusion assay in presence of 1 mol equiv of glutathione; assay type: functional
[10] = tested on: Moraxella catarrhalis; test: Antibacterial activity against beta-lactamase producing Moraxella catarrhalis isolate 5 at 10 ug/disc after overnight incubation by disc diffusion assay in presence of 1 mol equiv of glutathione; assay type: functional; settings: read-out: IZ
[11] = tested on: Moraxella catarrhalis; test: Antibacterial activity against beta-lactamase producing Moraxella catarrhalis isolate 6 at 10 ug/disc after overnight incubation by disc diffusion assay in presence of 1 mol equiv of glutathione; assay type: functional
[12] = tested on: Moraxella catarrhalis; test: Antibacterial activity against beta-lactamase producing Moraxella catarrhalis isolate 1 after 48 hrs incubation by microdilution broth method; assay type: functional; settings: isolate 1, 48 h
Summary of the method: (§2)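 Broth microdilution followed CLSI guidelines. Compound was dissolved in 95% ethanol, diluted at least 10-fold into Mueller-Hinton broth, then serially two-fold diluted from 500 to 15.6 μg/mL. Actively growing culture was added at 5 × 10^5 cells/mL. Plates ran 48 h at 37 °C, scored for visible growth at 24 and 48 h. MIC was the lowest concentration without growth. For MBC, 10 μL from each clear well was plated on MH agar. Controls were ethanol and penicillin. Triplicate.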

[13] = tested on: Moraxella catarrhalis; test: Antibacterial activity against beta-lactamase producing Moraxella catarrhalis isolate 2 after 48 hrs incubation by microdilution broth method; assay type: functional; settings: isolate 2, 48 h; summary of the method: as §2
[14] = tested on: Moraxella catarrhalis; test: Antibacterial activity against beta-lactamase producing Moraxella catarrhalis isolate 3 after 48 hrs incubation by microdilution broth method; assay type: functional; settings: isolate 3, 48 h; summary of the method: as §2
[15] = tested on: Moraxella catarrhalis; test: Antibacterial activity against beta-lactamase producing Moraxella catarrhalis isolate 4 after 48 hrs incubation by microdilution broth method; assay type: functional; settings: isolate 4, 48 h; summary of the method: as §2
[16] = tested on: Moraxella catarrhalis; test: Antibacterial activity against beta-lactamase producing Moraxella catarrhalis isolate 5 after 48 hrs incubation by microdilution broth method; assay type: functional; settings: isolate 5, 48 h; summary of the method: as §2
[17] = tested on: Moraxella catarrhalis; test: Antibacterial activity against beta-lactamase producing Moraxella catarrhalis isolate 6 after 48 hrs incubation by microdilution broth method; assay type: functional; settings: isolate 6, 48 h; summary of the method: as §2
[18] = tested on: Mycobacterium tuberculosis; test: Antimycobacterial activity against wild type Mycobacterium tuberculosis H37Rv by Alamar blue assay; assay type: functional
[19] = tested on: Escherichia coli; test: Antibacterial activity against non-beta-lactamase producing Escherichia coli ATCC 25922 at 10 ug/disc after overnight incubation by disc diffusion assay; assay type: functional, organism-based; summary of the method: as §1
[20] = tested on: Pseudomonas aeruginosa; test: Antibacterial activity against non-beta-lactamase producing Pseudomonas aeruginosa ATCC 27853 at 10 ug/disc after overnight incubation by disc diffusion assay; assay type: functional, organism-based; summary of the method: as §1
[21] = tested on: Staphylococcus aureus; test: Antibacterial activity against non-beta-lactamase producing Staphylococcus aureus ATCC 25923 at 10 ug/disc after overnight incubation by disc diffusion assay; assay type: functional, organism-based; summary of the method: as §1
[22] = tested on: Enterococcus faecalis; test: Antibacterial activity against non-beta-lactamase producing Enterococcus faecalis ATCC 29212 at 10 ug/disc after overnight incubation by disc diffusion assay; assay type: functional, organism-based; summary of the method: as §1
[23] = tested on: Escherichia coli; test: Antibacterial activity against non-beta-lactamase producing Escherichia coli ATCC 25922 after 48 hrs by microdilution broth method; assay type: functional, organism-based; summary of the method: as §2
[24] = tested on: Pseudomonas aeruginosa; test: Antibacterial activity against non-beta-lactamase producing Pseudomonas aeruginosa ATCC 27853 after 48 hrs by microdilution broth method; assay type: functional, organism-based; summary of the method: as §2
[25] = tested on: Staphylococcus aureus; test: Antibacterial activity against non-beta-lactamase producing Staphylococcus aureus ATCC 25923 after 48 hrs by microdilution broth method; assay type: functional, organism-based; summary of the method: as §2
[26] = tested on: Enterococcus faecalis; test: Antibacterial activity against non-beta-lactamase producing Enterococcus faecalis ATCC 29212 after 48 hrs by microdilution broth method; assay type: functional, organism-based; summary of the method: as §2
[27] = tested on: Moraxella catarrhalis; test: Antibacterial activity against beta-lactamase producing Moraxella catarrhalis isolate 6 at 10 ug/disc after overnight incubation by disc diffusion assay; assay type: functional; summary of the method: as §1

SMILES	inhibition zone (IZ) [1]	zone of inhibition at 10 µg/disc [2]	inhibition zone (IZ) [3]	inhibition zone (IZ) [4]	zone of inhibition at 10 µg/disc [5]	MBC [12]	MBC [13]	MBC [14]	MBC [15]	MBC [16]	MBC [17]	MBC [18]	Activity [19]	Activity [20]	Activity [21]	Activity [22]	Activity [23]	Activity [24]	Activity [25]	Activity [26]	other results
CCC(C=O)(CC)SSC(CC)(CC)C1C(OC)C(=O)N1CC(=O)OC (racemic)	inactive	10 mm	inactive	inactive	7 mm	> 500 µg/mL	> 500 µg/mL	< 15.6 µg/mL	< 15.6 µg/mL	< 15.6 µg/mL	< 15.6 µg/mL	200 µg/mL (≈ 493 µM)	inactive	inactive	inactive	inactive	inactive	inactive	inactive	inactive	inhibition zone (IZ) [6]: inactive; zone of inhibition at 10 µg/disc [7]: 7 mm; inhibition zone (IZ) [8]: inactive; inhibition zone (IZ) [9]: inactive; zone of inhibition at 10 µg/disc [10]: 7 mm; inhibition zone (IZ) [11]: inactive; inhibition zone (IZ) [27]: inactive
O=C1CC(Sc2ccc(O)cc2)N1S(=O)(=O)O (racemic)	–	9 mm	–	–	9 mm	> 500 µg/mL	< 15.6 µg/mL	< 15.6 µg/mL	< 15.6 µg/mL	< 15.6 µg/mL	< 15.6 µg/mL	> 200 µg/mL	inactive	inactive	inactive	inactive	inactive	inactive	inactive	inactive	zone of inhibition at 10 µg/disc ([1]; read-out: IZ): 13 mm; zone of inhibition at 10 µg/disc ([3]; read-out: IZ): 7 mm; zone of inhibition at 10 µg/disc ([4]; read-out: IZ): 8 mm; zone of inhibition at 10 µg/disc ([6]; read-out: IZ): 9 mm; zone of inhibition at 10 µg/disc [7]: 7 mm; zone of inhibition at 10 µg/disc ([8]; read-out: IZ): 7 mm; zone of inhibition at 10 µg/disc ([9]; read-out: IZ): 7 mm; zone of inhibition at 10 µg/disc [10]: 8 mm; zone of inhibition at 10 µg/disc ([11]; read-out: IZ): 8 mm; zone of inhibition at 10 µg/disc ([27]; read-out: IZ): 8 mm
O=C1CC(Sc2cccs2)N1 (racemic)	inactive	–	inactive	inactive	–	> 500 µg/mL	> 500 µg/mL	500 µg/mL (≈ 2700 µM)	500 µg/mL (≈ 2700 µM)	500 µg/mL (≈ 2700 µM)	> 500 µg/mL	100 µg/mL (≈ 540 µM)	inactive	inactive	inactive	inactive	inactive	inactive	inactive	inactive	inhibition zone (IZ) [2]: inactive; inhibition zone (IZ) [5]: inactive
